Screens: PubChem, several laboratories
Most compounds without a hit are left out; they make up all but 2.1% or so of the library.
Runt-CBFb FRET: Runt domain-CBFb interaction inhibition; inhibition, % at 20 µM; Cerulean-Runt/Venus-CBFb FRET ratio 530/480, 1 h; 220,000 compounds, 0.46% hits;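 active = inhibition over about 50% at 20 µM in the single-dose screen, limit read from the data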;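 also: 0% = DMSO wells and 100% = excess unlabeled CBFb competitor control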
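Doses: 20 µM compound in 1% DMSO | Material: Cerulean-labeled Runt domain protein | Amount: Each fluorescent fusion protein 100 nM | Schedule: Two 1 h room-temperature incubations shielded from light | Measured by: FRET fluorescence | Evaluation: Loss of energy transfer signal | Controls: Unlabeled CBFb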
Runt-SMMHC FRET: blocks binding of human RUNX1 Runt domain to CBFb-SMMHC; Q01196+Q13951; Cerulean-Runt/Venus-CBFb-SMMHC FRET ratio 530/480, 1 h; inhibition, % at 20 µM; 220,000 compounds, 0.74% hits; AID 1434;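 active = mean inhibition across duplicate retests at 20 µM reaching about 50%, limit read from the data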;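 also: 0% = DMSO wells and 100% = wells with excess untagged CBFb-SMMHC; inhibitors lower the FRET ratio by blocking Runt binding to CBFb-SMMHC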
proKLK7 act: proKLK7 (human) activation, primary screen. purified proKLK7, EDANS-DABCYL substrate fluorescence; 100% is mature enzyme control, 0% vehicle. activation, % at 7 µM. 370,000 compounds, 0.9% hits. P49862;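 active = activation above the mean of all tested compounds plus 3 SD, computed per campaign excluding outliers beyond control limits, cut at about 13% in these data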
Target sequence (P49862 whole entry, looked up): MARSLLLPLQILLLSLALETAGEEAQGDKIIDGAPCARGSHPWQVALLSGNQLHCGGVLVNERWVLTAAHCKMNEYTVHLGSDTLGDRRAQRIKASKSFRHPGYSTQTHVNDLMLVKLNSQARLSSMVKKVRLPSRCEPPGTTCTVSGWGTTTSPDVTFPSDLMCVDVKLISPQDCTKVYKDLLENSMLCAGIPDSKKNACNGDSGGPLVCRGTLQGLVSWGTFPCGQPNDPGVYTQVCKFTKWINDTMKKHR
RanGTP-Impb inh: inhibitors of RanGTP-importin-beta interaction, primary screen, biochemical, FRET, CFP-Ran, YFP-importin-beta, homogeneous | inhibition, % (no concentration beside the values) | cell-free CFP-Ran/YFP-importin-beta FRET ratio | 300,000 compounds, 1.1% hits;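 active = more than half of the replicate wells show a fall in the fluorescence ratio signal beyond about 16%, limit read from the data, passing the limit was not always enough; inconclusive = exactly half of the replicate wells pass the set limit; inactive = fewer than half of replicates pass the limit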;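 also: 0% = DMSO wells and 100% = Ran loaded with GDP instead of GTP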
MEX-5 binding: C. elegans MEX-5 TCR-2 RNA binding activity; activity score (negative = inhibition of binding), % at 10 µM; Q9XUB2; AID 1832; 300,000 compounds, 0.38% hits; MEX-5/FITC-TCR2 RNA binding, fluorescence polarization; hits give low values;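 active = inhibition past about -25% in most replicates, and total fluorescence under double the plate's negative control median, limit read from the data; inconclusive = replicates evenly split on the limit, or fluorescence at least double controls; inactive = too little inhibition in most replicates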;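 also: 0% = DMSO and -100% = 5 µM competing unlabeled TCR2 RNA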
KLK7 act conf: confirmation of human kallikrein-7 zymogen activators | shares compounds with proKLK7 act | purified proKLK7, EDANS-DABCYL substrate fluorescence; scaled: vehicle 0, mature enzyme 100 | 3,200 compounds, 68% hits | AID 686949 | activation, % at 7 µM;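 active = activation, as change over the incubation, above the mean of all tested compounds plus 3 SD, cut at about 13% in these data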
EDANS interfere: optically interferes with EDANS-DABCYL signal, flagging KLK7 hits; shares compounds with proKLK7 act; 3,200 compounds, 80% hits; EDANS-DABCYL substrate fluorescence interference, no enzyme, 4 h; solvent 0%, active enzyme control 100%; activation, % at 7 µM;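 active = activation above the all-compound mean plus 3 SD, ignoring values outside control-based bounds, cut at about 4.8% in these data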;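 also: value is the 4 h activation minus the activation read at time zero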
The depositor's hits bear a star; u = inconclusive; x = no result shown; + = active, no number.

SMILES | Runt-CBFb FRET | Runt-SMMHC FRET | proKLK7 act | RanGTP-Impb inh | MEX-5 binding | KLK7 act conf | EDANS interfere
Cc1c(C)c2cc(Cl)c(O)c(CN3CCN(C)CC3)c2oc1=O | 96* | 127* | 76* | -1 | -1 | 64* | 69*
CCOC(=O)C1(C)C(=O)CC2c3nc4ccccc4cc3CN2C1=O (centres undefined) | x | x | 20* | x | x | 2 | 2
C[C@]12c3[nH]c4cc(-c5ccco5)ccc4c3CCN1C(=O)[C@@H](CC(=O)NCCN1CCOCC1)C[C@@H]2C(=O)N1CCOCC1 | x | x | 52* | x | x | 35* | 51*
Cc1ccc(S(=O)(=O)N2CCOCC2)cc1NC(=O)Cn1c(=O)ccn(Cc2ccccc2)c1=O | x | x | 0 | x | x | x | x
Clc1ccc(-c2cn3cccnc3n2)cc1 | 3 | -3 | 22* | 5 | 0 | 53* | 69*
CCOC(=O)CCCNC(=O)COC(=O)c1cc2ccccc2cc1O | 2 | -6 | 25* | -1 | -2 | 19* | 19*
Brc1ccc(-c2cn3cccnc3n2)cc1 | -1 | 1 | 24* | x | x | 23* | 27*
Cc1cccc(OC2CCN(Cc3c(C(=O)N4CCCC4)nc4ccccn34)CC2)c1 | 0 | -2 | -1 | -2 | -2 | x | x
CCOC(=O)C1(C)CCCN(C(=O)c2ccc(F)cc2Cl)C1 (centres undefined) | x | x | 0 | x | x | x | x
CCCCN(C)CCNC(=O)c1cc2c(-c3cccc(OC)c3)nn(C)c2s1 | x | x | 13* | 0 | 0 | 10 | 15*
N#CCc1ccc(-c2cccc3nccn23)cc1 | x | x | 22* | x | x | 13* | 26*
Cc1cc(C)c(C#N)c(SCC(=O)Nc2cc(C)on2)n1 | x | x | 16* | x | x | 102* | 109*
c1ccc2[nH]c(CCCc3nc4ccccc4[nH]3)nc2c1 | x | x | 1 | 0 | 3 | x | x
CSc1ccc(/C=C/C(=O)OCC(=O)NC(C)C)cc1 | 0 | -6 | 22* | 4 | 0 | 17* | 18*
CC(=O)Nc1ccc(/C=N/NC(=O)c2cccc(S(=O)(=O)N3CCOCC3)c2)cc1 | 0 | 3 | 0 | -1 | 2 | x | x
O=C1CCCCC1CCS(=O)(=O)NCc1ccccc1 (centres undefined) | x | x | 0 | x | x | x | x
CN(C)/C=N/c1nc2nccc(-c3cccnc3)n2n1 | 3 | 0 | 13* | -2 | 1 | 65* | 62*
C=CC[C@@H](CC(=O)N[C@H](CO)Cc1ccccc1)C(=O)N[C@H](COC(=O)[C@H](CC=C)CC(=O)OC(C)(C)C)Cc1c[nH]c2ccccc12 | x | x | 0 | x | x | x | x
CCCNC(=O)COC(=O)c1cc2c(=O)n3ccccc3nc2s1 | 83* | 121* | 20* | 6 | -7 | 73* | 86*
COc1ccc(C2CC(c3ccccc3)=NN2c2ccc(C(N)=O)cc2)cc1 (centres undefined) | x | x | -198 | 11 | 1 | x | x
Cc1cccn2c(=O)c3cc(C(=O)NCC4CCCO4)c(=N)n(C4CCCCC4)c3nc12 (centres undefined) | x | x | 25* | + | 10 | -53 | -59
Cc1cc(NCCCN2CCOCC2)n2c(nc3ccccc32)c1C#N | 19 | 37 | 31* | 30* | -3 | 66* | 64*
COc1ccc(-c2cc(C(=O)OCC(=O)NC3CC3)c3ccccc3n2)cc1 | x | x | 16* | x | x | 11 | 9.7*
CCc1cc(=O)oc2c(CNCc3ccccc3F)c(O)c(Cl)cc12 | x | x | 36* | 36* | -1 | 61* | 66*
O=C(Cc1n[nH]c(=O)c2ccccc12)Nc1cccc(S(=O)(=O)N2CCCCCC2)c1 | x | x | 0 | x | x | x | x
CC1CN(C(=O)COC(=O)c2cc3ccccc3cc2O)CC(C)O1 (centres undefined) | x | x | 14* | x | x | 17* | 17*
CC(C)(C)c1ccc(C2=CC(c3ccccc3)n3ncnc3N2)cc1 (centres undefined) | x | x | x | -11 | 0 | x | x
CC(C)CNC(=O)C1(C)CCCN1Cc1ccc(OC(F)(F)F)cc1 (centres undefined) | x | x | 0 | x | x | x | x
COc1ccc(S(=O)(=O)N2C[C@H]3CON(C)[C@H]3C[C@H]2c2ccc(-c3cc4ccccc4o3)cc2)cc1 | x | x | 1 | x | x | x | x
Cc1cc(N)ccc1-n1c(C)ccc1C | 0 | -5 | 0 | 3 | 1 | x | x
